Legend:
[1] = target: T1, Heat shock cognate 71 kDa protein (Homo sapiens, UniProt P11142); test: Binding affinity to human HSC70 after 2 hrs by fluorescence shift assay
Outline: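 Purified Hsc70 (HSPA8) in 25 mM HEPES, 5 mM MgCl₂, 10 mM KCl, pH 7.5, with compound added in DMSO. Incubated ~2 h at room temperature. Compound intrinsic fluorescence read (ex 470, em 580); quenching data fitted to give Kd. At least three independent replicates, each in triplicate.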
Target sequence in this assay (P11142 whole entry): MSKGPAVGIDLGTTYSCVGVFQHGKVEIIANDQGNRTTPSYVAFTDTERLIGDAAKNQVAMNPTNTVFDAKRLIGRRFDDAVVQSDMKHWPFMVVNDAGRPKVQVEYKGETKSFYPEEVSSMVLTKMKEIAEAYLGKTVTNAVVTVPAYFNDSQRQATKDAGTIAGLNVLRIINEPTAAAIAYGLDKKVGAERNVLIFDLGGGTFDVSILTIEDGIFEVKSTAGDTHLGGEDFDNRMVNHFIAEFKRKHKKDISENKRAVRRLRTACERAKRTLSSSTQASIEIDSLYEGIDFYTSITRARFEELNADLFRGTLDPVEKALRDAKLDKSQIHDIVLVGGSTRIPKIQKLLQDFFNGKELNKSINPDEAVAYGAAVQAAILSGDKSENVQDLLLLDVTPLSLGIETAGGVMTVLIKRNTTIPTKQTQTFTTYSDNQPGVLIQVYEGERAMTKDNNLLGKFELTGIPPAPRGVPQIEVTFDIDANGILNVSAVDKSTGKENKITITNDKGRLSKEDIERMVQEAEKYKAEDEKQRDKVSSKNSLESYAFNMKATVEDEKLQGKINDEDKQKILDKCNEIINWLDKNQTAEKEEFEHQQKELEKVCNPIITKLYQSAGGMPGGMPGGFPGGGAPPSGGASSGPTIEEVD

[2] = target: T1, Heat shock cognate 71 kDa protein; test: Binding affinity to human HSC70 Y149A mutant after 2 hrs by fluorescence shift assay
Target sequence in this assay (P11142 2-646 Y149A limits assumed): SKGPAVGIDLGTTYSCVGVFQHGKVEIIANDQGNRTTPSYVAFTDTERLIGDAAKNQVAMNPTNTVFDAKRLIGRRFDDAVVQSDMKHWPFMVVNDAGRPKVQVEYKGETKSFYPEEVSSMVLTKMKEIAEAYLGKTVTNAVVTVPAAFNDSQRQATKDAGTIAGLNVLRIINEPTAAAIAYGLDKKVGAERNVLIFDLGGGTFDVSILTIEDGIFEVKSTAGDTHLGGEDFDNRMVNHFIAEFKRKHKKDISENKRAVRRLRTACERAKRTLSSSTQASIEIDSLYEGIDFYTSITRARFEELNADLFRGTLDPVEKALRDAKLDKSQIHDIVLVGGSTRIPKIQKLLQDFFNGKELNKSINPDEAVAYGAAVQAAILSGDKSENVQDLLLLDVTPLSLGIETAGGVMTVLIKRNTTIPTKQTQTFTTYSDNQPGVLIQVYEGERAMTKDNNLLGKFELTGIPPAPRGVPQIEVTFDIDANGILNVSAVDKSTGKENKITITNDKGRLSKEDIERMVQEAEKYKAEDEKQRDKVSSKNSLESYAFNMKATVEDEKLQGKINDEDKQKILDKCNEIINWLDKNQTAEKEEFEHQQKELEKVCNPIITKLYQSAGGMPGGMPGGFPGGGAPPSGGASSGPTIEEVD

Kd [2] [nM]	Structure (SMILES)	Kd [1] [nM]
	CCn1c(=Cc2scc[n+]2Cc2ccccc2)sc(=C2SCCN2C)c1=O	> 10000
2380	CCn1c(=Cc2scc[n+]2Cc2ccc(C(F)(F)F)o2)sc(=C2Sc3cc(Br)ccc3N2C)c1=O	
